Screening data from PubChem.
ALR H2O2 inh: human ALR oxidase inhibition via reduced H2O2 | P55789 | purified ALR, DTT oxidation, H2O2 HRP-luminol luminescence | inhibition, % (no concentration beside the values) | 290,000 tested, 3.8% active;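 active = mean replicate inhibition above about 79%, with every replicate also reaching it, limit read from the data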
Target sequence (P55789 whole entry, looked up): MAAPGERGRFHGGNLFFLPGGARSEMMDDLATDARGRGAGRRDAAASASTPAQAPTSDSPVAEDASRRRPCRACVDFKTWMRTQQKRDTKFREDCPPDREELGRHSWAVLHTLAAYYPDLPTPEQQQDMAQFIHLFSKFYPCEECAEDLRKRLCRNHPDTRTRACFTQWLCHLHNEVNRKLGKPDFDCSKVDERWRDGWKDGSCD
CAL PDZ FP-1: inhibitors of human CAL PDZ peptide binding | inhibition, % at 24.9 µM | Q9HD26 | 300,000 tested, 0.92% active | purified CAL PDZ, TMR-peptide fluorescence polarization, 1 h;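 active = mean inhibition of at least 30% with at least half of replicates also reaching 30%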;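 note: 0% = DMSO neutral control and 100% = excess unlabeled competitor peptide PRC23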
CAL PDZ FP-2: inhibitors of human CAL PDZ peptide binding; purified CAL PDZ, TMR-peptide fluorescence polarization, 1 h; inhibition, % at 20 µM; AID 504414; 330,000 tested, 0.02% active; Q9HD26;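 active = highest replicate inhibition of at least 40%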;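 note: plate controls were DMSO neutral control wells for no effect and unlabeled competitor peptide control wells for full effect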
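Assay system – tagged CAL PDZ protein CerCALP, purified · Timing – 1 h at RT · Compound – single point, 20 µM · Measured by – fluorescence polarization from S- and P-plane intensities, G-factor corrected · Evaluation – inhibition from polarization loss · Probe or stimulus – TMR reporter peptide T*-PRC34 · Buffer or medium – pH 7.4 phosphate-saline buffer, reducing agent, detergent, IgG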
Rtt109 HAT inh: inhibitors of Candida albicans Rtt109/Vps75 histone acetyltransferase; purified Rtt109/Vps75, ThioGlo CoA-SH fluorescence, 4 h; inhibition, % at 34.9 µM; 330,000 tested, 0.16% active;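 active = inhibition of at least 50% in every replicate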
Target sequence (Q5AAJ8 whole entry, looked up): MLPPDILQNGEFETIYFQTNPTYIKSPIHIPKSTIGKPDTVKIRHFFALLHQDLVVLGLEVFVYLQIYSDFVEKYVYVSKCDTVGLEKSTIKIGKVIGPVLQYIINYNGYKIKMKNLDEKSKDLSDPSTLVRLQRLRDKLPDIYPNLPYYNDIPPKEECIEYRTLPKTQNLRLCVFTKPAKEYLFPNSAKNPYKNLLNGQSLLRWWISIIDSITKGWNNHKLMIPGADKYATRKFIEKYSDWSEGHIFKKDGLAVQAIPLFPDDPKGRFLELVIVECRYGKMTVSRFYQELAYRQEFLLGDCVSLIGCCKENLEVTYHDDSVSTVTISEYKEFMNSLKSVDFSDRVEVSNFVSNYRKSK
DYRK1A inh: Dyrk1A (rat) kinase inhibition | Q63470 | ADP-Glo luminescence, NFATc1 peptide | inhibition, % at 12.5 µM | 310,000 tested, 0.43% active | AID 504441; in the data active = inhibition above about 50%;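 note: plate controls were vehicle with enzyme for no effect and no enzyme for full effect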
* hit, by the source's call; ? = inconclusive; . = no result given. Shown are actives, neighbours in structure and some others; about 4.3% of the full set was active somewhere.

SMILES	ALR H2O2 inh	CAL PDZ FP-1	CAL PDZ FP-2	Rtt109 HAT inh	DYRK1A inh
O=c1c(-c2ccc(O)cc2)coc2c([C@@H]3O[C@H](CO)[C@@H](O)[C@H](O)[C@H]3O)c(O)ccc12	98.7*	0.1	-0.5	-4.3	-3.0
COc1cc([N+](=O)[O-])ccc1NC(=O)Oc1ccc(NC(C)=O)cc1	-25.0	1.4	-0.1	0.6	2.0
O=C(CCc1nnc(CCc2ccccc2)o1)N1CCCC1c1nccs1 (stereo not drawn)	-4.4	0.6	-0.6	-0.1	-1.2
Cc1ccc(N2C(=O)SC(N(CC(=O)O)c3cccc(C)c3)C2=O)cc1 (stereo not drawn)	98.8*	-1.3	-1.7	?	3.0
COc1ccc(NC(=O)CSc2nnc(N)n2CC(=O)Nc2ccc(OC)cc2)cc1	.	52.4*	-0.5	-4.4	-5.9
O=[N+]([O-])c1cnccc1Nc1ccc(Cl)cc1	2.6	74.6*	-0.9	5.6	.
NCCCCCc1cn(CC(=O)NCCCCCCCCCCC(=O)N2CCNCC2)nn1	-22.3	-2.8	0.5	19.2	0.9
N#Cc1ccccc1N1CCN(C(=O)c2ccc(NC(=O)c3ccc(Br)o3)cc2)CC1	-18.5	-4.4	-0.9	2.0	4.8
O=c1cc(-c2ccccc2)nc(SCCOc2ccccc2Cl)[nH]1	-1.1	-2.9	0.3	.	-0.6
Cc1ccc(NC2CCCN(C(=O)c3cn4cc(Cl)ccc4n3)C2)cc1C (stereo not drawn)	99.1*	-0.7	-1.4	10.1	-0.8
O=C(N/N=C/c1ccc(C(F)(F)F)cc1)c1ccc(O)cc1	.	.	-1.9	4.0	15.7
CCn1cc(S(=O)(=O)CC(=O)Nc2ccc(C)cc2)c2ccccc21	9.3	52.5*	-0.1	9.2	-6.6
CC(=O)Nc1ccc(SCC(=O)Nc2cc(C(C)(C)C)nn2-c2ccccc2)cc1	89.4*	1.2	-1.6	.	2.7
NNC(=O)/C(=C/c1cccs1)NC(=O)c1ccccc1Cl	.	-6.9	0.4	-6.5	.
O=C(CSc1nnc(SCc2ccc(Cl)cc2)s1)N/N=C/c1ccc(C(=O)O)cc1	.	46.7*	-2.7	-6.9	-7.3
Cc1c(C(=O)OCC(=O)NCc2ccc3c(c2)OCO3)cccc1[N+](=O)[O-]	-19.7	-1.3	-1.5	-3.6	-4.6
COc1cc(-c2cc(OC)c3c(C)oc(C)c3c(=O)c2)ccc1O	90.9*	-2.8	-2.3	12.8	-2.9
COc1cc(C(=S)N2CCCC2)ccc1O	93.8*	.	-1.4	4.0	-6.2
CC(=O)Nc1sc(N/N=C\c2ccc(O)cc2)nc1-c1cccs1	91.3*	4.7	-1.9	12.9	2.0
CC(C)(C)N(Cc1nc(-c2ccccc2)no1)C(=O)c1ccc2c(c1)OCO2	-1.7	65.1*	-1.3	-1.5	1.3
CN1C(=O)C(N=Nc2ccccc2C(=O)O)N(C)C1=S (stereo not drawn)	98.0*	-2.3	1.0	0.1	-1.1
COc1ccc(Nc2ncnc3ccccc23)cc1	-2.5	-1.1	.	9.6	13.4
CN1C=CC=C/C1=C1/SC(=S)N(Cc2ccccc2)C1=O	99.2*	-1.3	-0.7	-6.0	0.5
Cc1cc(Nc2ccccc2)n(-c2nc3ccccc3[nH]2)n1	5.8	-2.0	-0.1	0.7	2.6
CCOC(=O)c1cccc(NC(=O)/C=C/c2cccc([N+](=O)[O-])c2)c1	-77.4	.	-3.3	5.1	0.7
SMILES	ALR H2O2 inh	CAL PDZ FP-1	CAL PDZ FP-2	Rtt109 HAT inh	DYRK1A inh
CCOC(=O)c1c(SCC(=O)Nc2nc(C)cs2)nc(=O)[nH]c1C	98.7*	3.5	-0.7	3.5	-3.0
Cc1ccc(S(=O)(=O)NCC(=O)OCC(=O)NC2CCCCC2)cc1	0.3	-9.5	-0.6	?	-4.5
O=C(NCc1ccc2c(c1)OCO2)c1ccc(CS(=O)Cc2cccc(Cl)c2)o1 (stereo not drawn)	93.8*	-0.5	-2.7	52.4*	-0.2
COc1cc(C2C(C#N)=C(N)Oc3c2oc(CO)cc3=O)ccc1OC(C)C (stereo not drawn)	84.9*	-1.4	-0.1	-2.7	-8.6
CCN1/C(=C/C(C)=C/c2sc3ccccc3[n+]2CC)Sc2ccccc21	99.0*	-126.1	-14.1	133.7*	25.8
Cc1cccc(C)c1NC(=O)CN(C)C(=O)Cc1cccc(C(F)(F)F)c1	-13.2	0.9	-1.5	-11.6	3.6
O=C(CCN1C(=O)/C(=C/c2ccc(F)cc2)SC1=S)NC1C=CS(=O)(=O)C1 (stereo not drawn)	.	-2.8	-2.2	-21.4	4.2
CCCCCCOC(=O)c1ccc(OC(=O)c2cccnc2)cc1	-0.6	-3.9	0.3	11.9	14.5
CCOC(=O)C1(C)C=C(Nc2ccc(O)cc2)C(=O)N1c1ccc(O)cc1 (stereo not drawn)	99.6*	-3.5	-0.4	0.8	1.7
COC(=O)c1c(C(=O)OC)c(-c2ccc(F)cc2)n2c1CSC2	98.8*	.	-3.0	3.1	0.1
O=C(NCCN1CCOCC1)NC1(C(F)(F)F)Oc2ccc(Cl)cc2O1 (stereo not drawn)	99.0*	-2.9	-0.3	0.2	-0.2
O=C(Nc1ccccn1)C(=O)N1CCCCC1	-1.1	-1.9	0.0	-3.2	-3.0
CC(=O)N1NC(=Nc2ccccc2)SC1(C)C	98.5*	-2.0	-1.0	-0.6	.
NCCc1nnc(SCC(=O)Nc2cccc(Cl)c2)o1	99.4*	-2.8	-3.1	0.4	9.3
CCNC(=S)NN(c1ccccc1)c1ccccc1	98.4*	-1.9	3.3	4.0	5.9
O=C(CSc1nnc(CNC(=O)c2c(F)cccc2Cl)o1)Nc1ccc2c(c1)OCCO2	98.8*	-4.3	.	2.3	11.2
Cc1c(Cl)c(-c2n[nH]c(=S)n2Cc2ccco2)nn1C	21.0	1.0	0.2	6.6	0.8
CSS(=O)(=O)c1cccc2cccnc12	13.9	.	-1.3	132.2*	8.5
O=c1/c(=C\c2ccc(F)cc2)sc2n1CCCN=2	49.0	-0.8	-1.6	-2.8	3.1
CCc1cccc(CC)c1-n1c(-c2cccnc2)n[nH]c1=S	30.9	1.9	-0.6	-4.9	-5.0
Cc1cc(N2CCCC2)nc2ccc(NC(=S)NC(C)C)cc12	43.3	-4.6	-1.8	-8.5	-3.1
O=C(NN1CCOCC1)c1ccccc1Br	2.4	-0.8	-0.3	-3.2	5.3
COc1ccc(-c2nc(CSCC(=O)NC3CCCC3)c(C)o2)cc1OC	98.8*	-3.5	-2.8	3.2	-1.5
Cc1oc(-c2ccccc2)nc1CSc1nc2c(c(=O)[nH]1)CCC2	.	.	-0.6	7.4	14.6
Cc1ccc(S(=O)(=O)Oc2ccccc2)cc1	.	-2.0	-0.3	0.8	-1.1
COc1ccc(C(C2C(=O)CC(C)(C)CC2=O)C2C(=O)CC(C)(C)CC2=O)cc1COCC(F)(F)F	98.6*	-1.1	-0.1	5.3	5.6
COc1ccc(OCC(=O)NNC(=S)NC(=O)c2ccc([N+](=O)[O-])cc2)cc1	.	-2.3	-0.4	1.6	-1.0
COc1ccc(/C=N/NC(=S)NCc2ccccc2)cc1OC	3.4	-0.8	-0.3	2.9	-5.4
O=C(C1CC1c1ccccc1)N1CCOCC1 (stereo not drawn)	98.4*	-4.0	0.0	5.9	3.2
